From ChEMBL document CHEMBL1629526, “4-[1-(Substituted aryl/alkyl carbonyl)-benzoimidazol-2-yl]-benzenesulfonic acids: synthesis, antimicrobial activity, QSAR studies, and antiviral evaluation” (Eur J Med Chem, 2010)
In brackets after ≈: the same amount, converted by molar mass.

How the values were obtained:
Human alphaherpesvirus 2 = assay: Antiviral activity against Herpes simplex virus 2 G infected in HEL cells assessed as inhibition of virus induced cytopathicity after 2 to 4 days by MTS assay; format: functional, organism-based; details: Human alphaherpesvirus 2, strain G
Coxsackievirus B4 [1] = assay: Antiviral activity against coxsackievirus B4 infected in human HeLa cells assessed as inhibition of virus induced cytopathicity by visual scoring of CPE; format: functional, organism-based; details: Enterovirus B
[2] = test system: Vesicular stomatitis virus; assay: Antiviral activity against Vesicular stomatitis virus infected in HEL cells assessed as inhibition of virus induced cytopathicity after 2 to 4 days by MTS assay; format: functional, organism-based
Escherichia coli = assay: Antimicrobial activity against Escherichia coli after 24 hrs by tube dilution method; format: functional
[3] = test system: Respiratory syncytial virus; assay: Antiviral activity against Respiratory syncytial virus infected in human HeLa cells assessed as inhibition of virus induced cytopathicity by visual scoring of CPE; format: functional, organism-based
Human alphaherpesvirus 1 [4] = assay: Antiviral activity against thymidine kinase deficient acyclovir-resistant Herpes simplex virus 1 KOS infected in HEL cells assessed as inhibition of virus induced cytopathicity after 2 to 4 days by MTS assay; format: functional, organism-based; details: Human alphaherpesvirus 1, KOS
Coxsackievirus B4 [5] = assay: Antiviral activity against Coxsackie virus B4 infected in african green monkey Vero cells assessed as inhibition of virus induced cytopathicity after 2 to 4 days by MTS assay; format: functional, organism-based; details: Enterovirus B
Aspergillus niger = assay: Antimicrobial activity against Aspergillus niger after 7 days by tube dilution method; format: functional; details: 168 h
[6] = test system: Mammalian orthoreovirus 1; assay: Antiviral activity against Reovirus 1 virus infected in african green monkey Vero cells assessed as inhibition of virus induced cytopathicity after 2 to 4 days by MTS assay; format: functional, organism-based; details: Mammalian orthoreovirus 1, Vero
Sindbis virus = assay: Antiviral activity against Sindbis virus infected in african green monkey Vero cells assessed as inhibition of virus induced cytopathicity after 2 to 4 days by MTS assay; format: functional, organism-based
[7] = Cytotoxicity against MDCK cells assessed as altered cell morphology; format: cell-based, Canis lupus familiaris; details: dog
In short: (§1)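 Uninfected cell cultures run alongside the antiviral assays, exposed to serial compound dilutions and incubated at 37 °C for 2–4 days. Toxicity was scored microscopically and reported as the minimum cytotoxic concentration (MCC), the lowest concentration causing a detectable change in normal cell morphology.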

Feline coronavirus = assay: Antiviral activity against Feline coronavirus infected in cat CRFK cells assessed as inhibition of virus induced cytopathicity after 2 to 4 days by MTS assay; format: functional, organism-based; details: Alphacoronavirus 1, CRFK
Candida albicans = assay: Antimicrobial activity against Candida albicans after 48 hrs by tube dilution method; format: functional
Coxsackievirus B4 [8] = assay: Antiviral activity against coxsackievirus B4 infected in human HeLa cells assessed as inhibition of virus induced cytopathicity after 2 to 4 days by MTS assay; format: functional, organism-based; details: Enterovirus B
Bacillus subtilis = assay: Antimicrobial activity against Bacillus subtilis after 24 hrs by tube dilution method; format: functional
In short: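 Serial dilutions in double-strength nutrient broth (I.P.) with ciprofloxacin as reference, tube dilution, incubated 37 °C for 24 h. MIC is the lowest concentration that inhibited growth.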

[9] = Cytotoxicity against human HeLa cells assessed as altered cell morphology; format: cell-based; in short: as §1
Influenza A virus [10] = assay: Antiviral activity against Influenza A H3N2 virus subtype infected in MDCK cells assessed as inhibition of virus induced cytopathicity by visual scoring of CPE; format: functional, organism-based
Vaccinia virus = assay: Antiviral activity against Vaccinia virus infected in HEL cells assessed as inhibition of virus induced cytopathicity after 2 to 4 days by MTS assay; format: functional, organism-based; details: Orthopoxvirus vaccinia
[11] = test system: Respiratory syncytial virus; assay: Antiviral activity against Respiratory syncytial virus infected in human HeLa cells assessed as inhibition of virus induced cytopathicity after 2 to 4 days by MTS assay; format: functional, organism-based
MDCK = assay: Cytotoxicity against MDCK cells assessed as cell viability by MTS assay; format: cell-based, Canis lupus familiaris; details: dog, mdck
In short: (§2)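 Uninfected cultures were run in parallel with the antiviral assays. Viability was read by colorimetric formazan MTS assay.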

[12] = Cytotoxicity against cat CRFK cells assessed as cell viability by MTS assay; format: cell-based, Felis catus; details: crfk; in short: as §2
Felid alphaherpesvirus 1 = assay: Antiviral activity against Feline herpesvirus 1 infected in cat CRFK cells assessed as inhibition of virus induced cytopathicity after 2 to 4 days by MTS assay; format: functional, organism-based; details: Felid alphaherpesvirus 1, CRFK
Human alphaherpesvirus 1 [13] = assay: Antiviral activity against Herpes simplex virus 1 KOS infected in HEL cells assessed as inhibition of virus induced cytopathicity after 2 to 4 days by MTS assay; format: functional, organism-based; details: Human alphaherpesvirus 1, KOS
Influenza B virus [14] = assay: Antiviral activity against Influenza B virus infected in MDCK cells assessed as inhibition of virus induced cytopathicity after 2 to 4 days by MTS assay; format: functional, organism-based
HeLa = assay: Cytotoxicity against human HeLa cells assessed as cell viability by MTS assay; format: cell-based; details: hela; in short: as §2
[15] = test system: Vesicular stomatitis virus; assay: Antiviral activity against Vesicular stomatitis virus infected in human HeLa cells assessed as inhibition of virus induced cytopathicity after 2 to 4 days by MTS assay; format: functional, organism-based
Influenza A virus [16] = assay: Antiviral activity against Influenza A H1N1 virus subtype infected in MDCK cells assessed as inhibition of virus induced cytopathicity after 2 to 4 days by MTS assay; format: functional, organism-based
Staphylococcus aureus = assay: Antimicrobial activity against Staphylococcus aureus after 24 hrs by tube dilution method; format: functional
Influenza A virus [17] = assay: Antiviral activity against Influenza A H3N2 virus subtype infected in MDCK cells assessed as inhibition of virus induced cytopathicity after 2 to 4 days by MTS assay; format: functional, organism-based
[18] = Cytotoxicity against african green monkey Vero cells assessed as altered cell morphology; format: cell-based; details: chlorocebus sabaeus; in short: as §1
[19] = test system: Vesicular stomatitis virus; assay: Antiviral activity against Vesicular stomatitis virus infected in human HeLa cells assessed as inhibition of virus induced cytopathicity by visual scoring of CPE; format: functional, organism-based
Influenza A virus [20] = assay: Antiviral activity against Influenza A H1N1 virus subtype infected in MDCK cells assessed as inhibition of virus induced cytopathicity by visual scoring of CPE; format: functional, organism-based
Influenza B virus [21] = assay: Antiviral activity against Influenza B virus infected in MDCK cells assessed as inhibition of virus induced cytopathicity by visual scoring of CPE; format: functional, organism-based
[22] = Cytotoxicity against human HEL cells assessed as altered cell morphology; format: cell-based; in short: as §1
Punta Toro virus = assay: Antiviral activity against Punta Toro virus infected in african green monkey Vero cells assessed as inhibition of virus induced cytopathicity after 2 to 4 days by MTS assay; format: functional, organism-based
Human respirovirus 3 = assay: Antiviral activity against parainfluenza-3 virus infected in african green monkey Vero cells assessed as inhibition of virus induced cytopathicity after 2 to 4 days by MTS assay; format: functional, organism-based; details: Human respirovirus 3, Vero

Which EC50 (Human alphaherpesvirus 2) does the source give for O=C(c1ccccc1O)n1c(-c2ccc(S(=O)(=O)O)cc2)nc2ccccc21 here?
The EC50 was greater than 100 µg/mL.

What about the EC50 (Coxsackievirus B4 [1]) of the same molecule?
Its EC50 is greater than 100 µg/mL.

What about the EC50 [2] of the same molecule?
The EC50 was greater than 100 µg/mL.

What about the MBC (Escherichia coli) of the same molecule?
The MBC was 12.5 µg/mL (≈ 31.7 µM).

And the EC50 [3]?
Its EC50 is greater than 100 µg/mL.

What about the EC50 (Human alphaherpesvirus 1 [4]) of the same molecule?
The EC50 was greater than 100 µg/mL.

What about the EC50 (Coxsackievirus B4 [5]) of the same molecule?
The EC50 was greater than 100 µg/mL.

What about the MFC (Aspergillus niger) of the same molecule?
Its MFC is greater than 50 µg/mL.

And the EC50 [6]?
The EC50 was greater than 100 µg/mL.

And the EC50 (Sindbis virus)?
Its EC50 is greater than 100 µg/mL.

What about the MCC [7] of the same molecule?
The MCC was 100 µg/mL.

What about the EC50 (Feline coronavirus) of the same molecule?
Its EC50 is greater than 100 µg/mL.

And the MFC (Candida albicans)?
Its MFC is 50 µg/mL (≈ 127 µM).

And the EC50 (Coxsackievirus B4 [8])?
The EC50 was greater than 100 µg/mL.

And the MBC (Bacillus subtilis)?
The MBC was 25 µg/mL (≈ 63.4 µM).

What about the MCC [9] of the same molecule?
The MCC was greater than 100 µg/mL.

What about the EC50 (Influenza A virus [10]) of the same molecule?
Its EC50 is greater than 20 µg/mL.

What about the EC50 (Vaccinia virus) of the same molecule?
The EC50 was greater than 100 µg/mL.

And the EC50 [11]?
Its EC50 is greater than 100 µg/mL.

And the CC50 (MDCK)?
The CC50 was greater than 100 µg/mL.

What about the CC50 [12] of the same molecule?
Its CC50 is greater than 100 µg/mL.

And the EC50 (Felid alphaherpesvirus 1)?
The EC50 was greater than 100 µg/mL.

What about the EC50 (Human alphaherpesvirus 1 [13]) of the same molecule?
The EC50 was greater than 100 µg/mL.

And the EC50 (Influenza B virus [14])?
The EC50 was greater than 20 µg/mL.

And the CC50 (HeLa)?
The CC50 was greater than 100 µg/mL.

And the EC50 [15]?
The EC50 was greater than 100 µg/mL.

What about the EC50 (Influenza A virus [16]) of the same molecule?
The EC50 was greater than 20 µg/mL.

What about the MBC (Staphylococcus aureus) of the same molecule?
Its MBC is 25 µg/mL (≈ 63.4 µM).

What about the EC50 (Influenza A virus [17]) of the same molecule?
Its EC50 is greater than 20 µg/mL.

And the MCC [18]?
Its MCC is greater than 100 µg/mL.

What about the EC50 [19] of the same molecule?
Its EC50 is greater than 100 µg/mL.

What about the EC50 (Influenza A virus [20]) of the same molecule?
Its EC50 is greater than 20 µg/mL.

And the EC50 (Influenza B virus [21])?
The EC50 was greater than 20 µg/mL.

What about the MCC [22] of the same molecule?
The MCC was greater than 100 µg/mL.

And the EC50 (Punta Toro virus)?
The EC50 was greater than 100 µg/mL.

What about the EC50 (Human respirovirus 3) of the same molecule?
The EC50 was greater than 100 µg/mL.

Which EC50 (Human alphaherpesvirus 2) does the source give for C=CC(=O)n1c(-c2ccc(S(=O)(=O)O)cc2)nc2ccccc21 here?
The EC50 was greater than 20 µg/mL.

What about the EC50 (Coxsackievirus B4 [1]) of the same molecule?
Its EC50 is greater than 100 µg/mL.

And the EC50 [2]?
The EC50 was greater than 20 µg/mL.

And the MBC (Escherichia coli)?
The MBC was 1.56 µg/mL (≈ 4.75 µM).

And the EC50 [3]?
The EC50 was greater than 100 µg/mL.

What about the EC50 (Human alphaherpesvirus 1 [4]) of the same molecule?
Its EC50 is greater than 20 µg/mL.

What about the EC50 (Coxsackievirus B4 [5]) of the same molecule?
Its EC50 is greater than 100 µg/mL.

And the MFC (Aspergillus niger)?
The MFC was greater than 50 µg/mL.

And the EC50 [6]?
The EC50 was greater than 100 µg/mL.

And the EC50 (Sindbis virus)?
Its EC50 is greater than 100 µg/mL.

And the MCC [7]?
The MCC was no less than 0.8 µg/mL.

And the EC50 (Feline coronavirus)?
The EC50 was greater than 20 µg/mL.

What about the MFC (Candida albicans) of the same molecule?
The MFC was greater than 50 µg/mL.

What about the EC50 (Coxsackievirus B4 [8]) of the same molecule?
The EC50 was greater than 100 µg/mL.

And the MBC (Bacillus subtilis)?
Its MBC is 12.5 µg/mL (≈ 38.1 µM).

What about the MCC [9] of the same molecule?
The MCC was greater than 100 µg/mL.

And the EC50 (Influenza A virus [10])?
Its EC50 is greater than 0.8 µg/mL.

And the EC50 (Vaccinia virus)?
The EC50 was greater than 20 µg/mL.

And the EC50 [11]?
Its EC50 is greater than 100 µg/mL.

And the CC50 (MDCK)?
The CC50 was 14.1 µg/mL (≈ 42.9 µM).

What about the CC50 [12] of the same molecule?
The CC50 was greater than 82 µg/mL.

What about the EC50 (Felid alphaherpesvirus 1) of the same molecule?
The EC50 was greater than 20 µg/mL.

And the EC50 (Human alphaherpesvirus 1 [13])?
The EC50 was greater than 20 µg/mL.

What about the CC50 (HeLa) of the same molecule?
The CC50 was greater than 100 µg/mL.

What about the EC50 [15] of the same molecule?
Its EC50 is greater than 100 µg/mL.

What about the EC50 (Influenza A virus [16]) of the same molecule?
Its EC50 is greater than 0.8 µg/mL.

What about the MBC (Staphylococcus aureus) of the same molecule?
The MBC was 6.25 µg/mL (≈ 19 µM).

And the EC50 (Influenza A virus [17])?
Its EC50 is greater than 0.8 µg/mL.

What about the MCC [18] of the same molecule?
Its MCC is greater than 100 µg/mL.

What about the EC50 [19] of the same molecule?
The EC50 was greater than 100 µg/mL.

And the EC50 (Influenza A virus [20])?
Its EC50 is greater than 0.8 µg/mL.

And the MCC [22]?
The MCC was 100 µg/mL.

What about the EC50 (Punta Toro virus) of the same molecule?
The EC50 was greater than 100 µg/mL.

What about the EC50 (Human respirovirus 3) of the same molecule?
The EC50 was greater than 100 µg/mL.
